Consider six compounds from publication PMC9748978 (RSC Advances, 2022).

Where two headings read alike, the source gives them in different places.

One series is described as follows: Tack. Conditions: transdermal patch (cross-linked adhesive film containing the active ingredient). The series is classed as physicochemical. An outline of the steps:
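Tested with a tensile testing machine per AFERA 4015. The patch has an acrylate copolymer adhesive matrix with the active substance added as an ethyl acetate solution, dosed on the basis of 200 mg per 140 cm2. It was coated at 250 μm on polyester film and cross-linked by UV after 10 min at 110 °C.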

Series [1] in a line: Thermogravimetric analysis. The series is classed as physicochemical. Conditions: compound, TG. The method, boiled down: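 About 5 mg samples were heated from 25 to 1000 °C on a thermobalance under nitrogen (10 ml min−1) and under air (25 ml min−1). Onset decomposition temperature was read from TG curves and maximum decomposition temperature from DTG curves.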
The next series in a line: Solubility in water. The class given is physicochemical. Conditions: 25 °C, 24 h.
Series [2] can be described thus: n-octanol/water partition coefficient, shake flask method. Conditions: n-octanol–water, 25 °C. The class given is physicochemical. An outline of the steps:
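10 mg of compound was shaken with 5 ml n-octanol-saturated water and 5 ml water-saturated n-octanol, stirred 3 h at 25 °C, and the layers were separated. Aqueous concentration was measured by HPLC. Octanol-layer concentration was taken as total minus aqueous. log P = log C0 − log Cw.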

The format of series [3] is in vitro ADME. Conditions: pig skin; for CUM – cumulative permeation mass / Q – the percentage of the applied dose after 24 h: 24 h; for CUM – cumulative permeation mass / Q – the percentage of the applied dose after 24 h / J SS – steady-state flux / K P – permeability coefficient / K m – skin partition coefficient / L T – lag time: solution in 70% ethanol; for steady-state flux (JSS): from ethanol solution. The method, boiled down: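 Pig abdominal skin in Franz cells with 8 cm3 PBS (pH 7.4) acceptor at 37.0 ± 0.5 °C, stirred 400 rpm. Donor: 1 cm3 of about 5% solution (about 0.05 g cm−3) in 70% ethanol, stoppered. Acceptor sampled (0.3 cm3, buffer replaced) at 0.5–24 h and assayed by HPLC. Jss is the slope of cumulative mass versus time, and lag time is the x-intercept. Kp, D and Km are calculated from these. Mean ± SD, ANOVA/Tukey.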

Series [4] can be described thus: Accumulation in the skin after 24 h penetration. The class given is in vitro ADME, pig. Conditions: after 24 h of penetration from solution, porcine skin. The method, boiled down: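 Franz diffusion cells with porcine abdominal skin, PBS (pH 7.4) acceptor at 37.0 ± 0.5 °C. After 24 h penetration the skin was removed, rinsed in PBS pH 7.4, dried at room temperature, weighed, cut to the 1 cm2 diffusion area and minced. It was then extracted in methanol for 24 h at 4 °C, homogenized 3 min and centrifuged at 3500 rpm for 5 min. Supernatant was assayed by HPLC, expressed as μg IBU per g skin.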

For series [5] the following is noted: compound, TG; cited from earlier work.
Series [6] is classed as in vitro ADME, pig. Conditions: from transdermal patch.

With `CC(C)Cc1ccc(C(C)C(=O)[O-])cc1.[Na+]` (stereo not drawn) [[IBU][Na], sodium ibuprofenate], the Tack in the series “Tack” is 0.05 N.
For the compound `CC(C)Cc1ccc(C(C)C(=O)O)cc1.CCCOC(=O)[C@@H](N)Cc1c[nH]c2ccccc12` [[TrpOPr][IBU], L-tryptophan propyl ester ibuprofenate], the “T max (maximum decomposition temperature)” value (“T max” for short) in series [1] stood at 219.3 °C. For the same compound, in the series “Solubility in water”, the Solubility in water is given as 9.396 ± 0.027 g dm^−3 and the “Solubility in water (as ibuprofen)” value is 4.577 ± 0.037 g IBU per dm^3. Besides, the “log P” value in series [2] is on record as “+1.044”. In series [3], the “CUM – cumulative permeation mass” value came out at 319.22 μg cm^−2, the “Q – the percentage of the applied dose after 24 h” value (“Q – the percentage” below) came out at 12.42%, the “J SS – steady-state flux” value is listed as 22.72 μg cm^−2 and the “K P – permeability coefficient” value worked out at 4418.6 ×10⁻⁶ cm/s. In series [3], the “K m – skin partition coefficient” value amounted to 0.208 and the “L T – lag time” value is given as 2.179 min. The “accumulation in the skin” value in series [4] was 595.41 ± 76.32 μg IBU per g skin.
As to “L-histidine propyl ester bis(ibuprofenate) [[HisOPr][IBU]]”, in series [1], the “T max” value came to 212.5 °C and the “T onset (the onset of the thermal degradation)” value (“T onset” below) was 157.5 °C. In addition, in series [2], the “log P” value is reported as “+0.963”. Further, in series [3], the “CUM – cumulative permeation mass” value was determined as 335.13 μg cm^−2, the “Q – the percentage” value was 7.90%, the “steady-state flux (JSS)” value worked out at 21.33 μg IBU per cm^2 h and the “J SS – steady-state flux” value is given as 21.33 μg cm^−2. In addition, in series [3], the “K P – permeability coefficient” value came out at 4143.9 ×10⁻⁶ cm/s, the “K m – skin partition coefficient” value was determined as 0.192 and the “L T – lag time” value stood at 2.141 min.
In the case of `CC(C)Cc1ccc(C(C)C(=O)O)cc1` (racemic) [[IBU], (R,S)-Ibuprofen, reference compound], in series [3], the “CUM – cumulative permeation mass” value was 133.35 μg cm^−2, the “Q – the percentage” value came out at 9.33%, the “steady-state flux (JSS)” value worked out at 25.87 μg IBU per cm^2 h and the “J SS – steady-state flux” value is 25.87 μg cm^−2. Also, in series [3], the “K m – skin partition coefficient” value stood at 0.281 and the “L T – lag time” value is recorded as 2.582 min. The “accumulation in the skin” value in series [4] was determined as 725.49 ± 164.6184 μg IBU per g skin. Besides, in series [5], the “T max” value is 218.7 °C and the “T onset” value is 189.8 °C.
On to `CC(C)Cc1ccc(C(C)C(=O)O)cc1.CCCOC(=O)[C@@H](N)Cc1ccc(O)cc1` [[TyrOPr][IBU], L-tyrosine propyl ester ibuprofenate], for which, in series [1], the “T max” value came to 209.4 °C and the “T onset” value was 148.1 °C. In the series “Solubility in water”, the Solubility in water was determined as 8.569 ± 0.022 g dm^−3 and the “Solubility in water (as ibuprofen)” value came out at 4.188 ± 0.065 g IBU per dm^3. In addition, the “log P” value in series [2] is “+1.055”. In series [3], the “CUM – cumulative permeation mass” value is 284.27 μg cm^−2, the “Q – the percentage” value is given as 9.51%, the “J SS – steady-state flux” value is 25.57 μg cm^−2 and the “K P – permeability coefficient” value was 4971.7 ×10⁻⁶ cm/s. Moreover, in series [3], the “K m – skin partition coefficient” value came out at 0.229 and the “L T – lag time” value turned out to be 2.133 min. In addition, the “accumulation in the skin” value in series [4] turned out to be 609.35 ± 106.07 μg IBU per g skin.
With `CC(C)Cc1ccc(C(C)C(=O)O)cc1.CCCOC(=O)[C@@H](N)Cc1ccccc1` [[PheOPr][IBU], L-phenylalanine propyl ester ibuprofenate], in “Solubility in water”, the Solubility in water came out at 9.481 ± 0.066 g dm^−3 and the “Solubility in water (as ibuprofen)” value came out at 4.596 ± 0.161 g IBU per dm^3. For the same compound, in series [2], the “log P” value is given as “+1.021”. Further, in series [3], the “CUM – cumulative permeation mass” value is 454.86 μg cm^−2, the “Q – the percentage” value was determined as 15.80%, the “steady-state flux (JSS)” value was 28.01 μg IBU per cm^2 h and the “J SS – steady-state flux” value stood at 28.01 μg cm^−2. Also, in series [3], the “K P – permeability coefficient” value turned out to be 5446.1 ×10⁻⁶ cm/s, the “K m – skin partition coefficient” value turned out to be 0.200 and the “L T – lag time” value was 1.705 min. Moreover, in series [6], the “delay time (lag time)” value is “about 1 h”. Also, the “accumulation in the skin” value in series [4] amounted to 602.86 ± 76.98 μg IBU per g skin. Further, in series [5], the “T max” value is 210.4 °C and the “T onset” value was 157.0 °C.
